Assay results from different studies.
Lines come from different studies, so protocols differ.
Target: Serine/threonine-protein kinase PAK 1 (PAK1, Homo sapiens, UniProt Q13153)

`O=C1Nc2ccc(Cl)cc2C1=Cc1cc(Cl)c(O)c(Cl)c1` gave a remaining signal of 97.2% (cell-free assay; 0.5 µM).
With `COc1cc2ncnc(Nc3ccc(Oc4ccccc4)cc3C)c2cc1OC` the inhibition was 4% (enzyme activity, inhibitor; 1 µM).
`N#CCCc1ccc2c(c1)-c1[nH]c3ccc([N+](=O)[O-])cc3c1CC(=O)N2` has a remaining signal of 52.1% (cell-free assay; 0.5 µM).
For `CCOC(=O)c1cc2cc(-c3cc(C(=O)NCc4ccc(C(=O)O)cc4)nn3C)ccc2[nH]1`, the remaining binding was 92% (cell-free assay, competition with immobilised ligand; 0.1 µM).
With `CC/C(=N\NC(=O)NCc1cccc(O)c1)c1ccc(O)c(C)c1O` the inhibition was -6.4% (enzyme activity, inhibitor; 0.1 µM).
With `CS(=O)(=O)NCC[C@H](NC(=O)c1cncc2c1cnn2-c1ccc(F)cc1)c1ccnc(S(C)(=O)=O)c1` the remaining binding was 88% (cell-free assay, competition with immobilised ligand; 1 µM).
`Oc1ccc(-c2nc(-c3ccncc3)c(-c3ccc(F)cc3)[nH]2)cc1` has a remaining signal of 97.3% (cell-free assay; 0.5 µM).
`COc1ccc2c(c1)O[C@@H](c1ccc(OC)c(OC)c1)C[C@H]2NC(=O)C1(c2ccc3c(c2)OC(F)(F)O3)CC1` gave a remaining binding of 89% (cell-free assay, competition with immobilised ligand; 1 µM).
`Cc1ccc(C(=O)Nc2ccc(CN3CCN(C)CC3)c(C(F)(F)F)c2)cc1C#Cc1cnc2cccnn12` gave a remaining activity of 100% (enzyme activity, inhibitor; 23.5 nM).
For `Cc1cnc(NC2CCOCC2)nc1-n1cnc(C(=O)NC(CN)c2cc(F)cc(Cl)c2)c1` (centres unmarked), the remaining activity was 51% (enzyme activity, inhibitor, radiometric; 1 µM).
For `Cc1ccc(C(=O)NCc2ccsc2)cc1C#Cc1cn(C(C)C)c2ncnc(N)c12`, the activity vs control was 82% (enzyme activity, inhibitor; 1 µM).
`O=C(Nc1cnn(-c2csc(C(=O)NC3COC3)c2)c1)Nc1c(F)cccc1Cl` has a remaining activity of 81.2% (enzyme activity, inhibitor; 5 µM).
For `C=CC(=O)Nc1cc(Nc2nccc(Nc3cc(Cl)c(F)cc3C(C)(C)O)n2)c(OC)cc1N1CC[C@@H](N(C)C)C1`, the inhibition was -9% (enzyme activity, inhibitor; 1 µM).
For `O=C1CCc2cc(Nc3cc(OC4CCOCC4)c([N+](=O)[O-])cc3Cl)ccc2N1`, the remaining binding was 88% (cell-free assay, competition with immobilised ligand; 1 µM).
For `O=S(=O)(Nc1cc(Sc2ncn[nH]2)c(O)c2ccccc12)c1ccc(-c2ccccc2)cc1`, the remaining activity was no less than 75% (enzyme activity, inhibitor; 1 µM).
With `CC(C)(C)c1nc2c(s1)c1nc(N)ncc1c1ccc(NS(=O)(=O)c3c(F)cccc3F)c(F)c12` the remaining activity was 93% (enzyme activity, inhibitor, radiometric; 1 µM).
With `CC(=O)C1=C(C)N(c2cccc(C(F)(F)F)c2)C(=O)N[C@@H]1c1ccc(C#N)nc1` the remaining binding was 91.2% (cell-free assay, competition with immobilised ligand; 1 µM).
The inhibition of `O=C(CSc1nc2nccnc2c(=O)n1CCc1ccccc1)Nc1nccs1` is reported as 19% (enzyme activity, inhibitor; 10 µM).
`CN(C)C1CCN(CC#Cc2nn(C3CCCC3)c3nc(NCc4ccccc4)ncc23)C1` (centres unmarked) gave an inhibition of 1% (enzyme activity, inhibitor, FRET; 10 µM).
For `Cc1c(NC(=O)c2cc(C(N)=O)nc3cc(F)ccc23)c(C(F)(F)F)nn1Cc1ccc(C(C)(C)C)cc1`, the remaining binding was 98% (cell-free assay, competition with immobilised ligand; 1 µM).
